According to ChEMBL document CHEMBL1165883, “Synthesis, evaluation and computational studies on a series of acetophenone based 1-(aryloxypropyl)-4-(chloroaryl) piperazines as potential atypical antipsychotics” (2010):
Activity calls are given as the source filed them. The calls are words filed in the database; no cut-off is given here.

Legend:
Mus musculus [1] = assay: Antipsychotic activity in ip dosed albino lyka mouse assessed as reversal of apomorphine-induced mesh climbing response administered 10 mins prior to apomorphine challenge after 10 to 30 mins; format: functional
How it was run: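 Mice of either sex (26–38 g), six per group, habituated singly in a wire-mesh cage (13 cm diameter, 14 cm high). Compound, saline (control) or clozapine (positive control) given ip; apomorphine 2.5 mg kg^-1 ip 10 min later. Climbing was scored over 60 s in the mesh cage at 10, 15, 20, 25 and 30 min: 1 = one–three paws on mesh, 2 = all four. Three titrated dose levels.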

Mus musculus [2] = assay: Antipsychotic activity in ip dosed albino lyka mouse assessed as reversal of apomorphine-induced stereotype response administered 10 mins prior to apomorphine challenge after 10 to 30 mins; format: functional
How it was run: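 Mice of either sex (26–38 g) received vehicle, compound or clozapine (positive control), then apomorphine 2.5 mg kg^-1 after 10 min. Stereotypy was scored over 60 s in an inverted 500 ml beaker at 10, 15, 20, 25 and 30 min post-apomorphine: 1 = rearing, sniffing or grooming; 2 = licking or biting. Three dose levels, chosen by initial titration.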

`Clc1ccc(CN2CCN(Cc3ccc(Cl)cc3)CC2)cc1` was tested, and the ED50 (Mus musculus [1]) was 10.5 mg/kg and the Activity (Mus musculus [2]) was 1.02.
`Clc1ccccc1CN1CCN(Cc2ccccc2Cl)CC1` gave an ED50 (Mus musculus [1]) of 7.2 mg/kg and an Activity (Mus musculus [2]) of 0.86.
For `CC(=O)c1ccccc1OCCCN1CCN(C(=O)c2ccc(Cl)cc2)CC1`, the ED50 (Mus musculus [1]) was “inactive” and the Activity (Mus musculus [2]) was “Active”.
For `CC(=O)c1ccc(OCCCN2CCN(C(=O)c3ccc(Cl)cc3)CC2)cc1`, the ED50 (Mus musculus [1]) was “inactive” and the Activity (Mus musculus [2]) was “Active”.
Work on `CC(=O)c1ccccc1OCCCN1CCN(Cc2ccccc2Cl)CC1` yielded an ED50 (Mus musculus [1]) of 10.5 mg/kg.
`CC(=O)c1ccccc1OCCCN1CCN(C(=O)c2ccccc2Cl)CC1` was tested, and the ED50 (Mus musculus [1]) was “inactive” and the Activity (Mus musculus [2]) was “Active”.
In the case of `CC(=O)c1ccc(OCCCN2CCN(Cc3ccc(Cl)cc3)CC2)cc1`, the ED50 (Mus musculus [1]) is reported as 50 mg/kg.
Work on `CC(=O)c1ccc(OCCCN2CCN(Cc3ccccc3Cl)CC2)cc1` yielded an ED50 (Mus musculus [1]) of 23 mg/kg.
For `CC(=O)c1ccccc1OCCCN1CCN(Cc2ccc(Cl)cc2)CC1`, the ED50 (Mus musculus [1]) was 10 mg/kg.
In the case of `CC(=O)c1ccc(OCCCN2CCN(C(=O)c3ccccc3Cl)CC2)cc1`, the ED50 (Mus musculus [1]) is reported as “inactive” and the Activity (Mus musculus [2]) is reported as “Active”.
